Most compounds without a hit are left out; they make up all but 2.3% or so of the library.
T cell HTS: modulators of CD8 T cell-vesicle binding, primary screen, mouse 2C CD8+ T cells, flow cytometry. 2C CD8+ T cell-vesicle binding; hits give low values. response (vesicle binding), % at 7 µM. 0.068% of 330,000 active;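 active = response, share of CD8 T cells binding vesicles, and their 90th percentile fluorescence all below set limits, cut at about 80% in these data, passing the limit was not always enough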;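 note: values below 100% mean blocked vesicle binding to the CD8+ T cells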
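Benchmarks: naked versus QL9-loaded vesicles / Assay system: purified 2C TCR transgenic mouse naive CD8+ T cells / Technique: high-throughput flow cytometry with anti-B7-1 and anti-CD8 staining / Timing: Cell–vesicle co-incubation 1.5 h at 37 °C, staining 20 min on ice / Read-out: percent CD8+ FL2 mean versus row control / Probe or stimulus: QL9-loaded Drosophila micro-vesicles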
CHT PAM: CHT positive allosteric modulators, primary screen, cell-based, membrane potential dye, choline EC20 | High affinity choline transporter 1 (Homo sapiens), Q9GZV3 | CHT-expressing cells; hits give high values; LV-AA mutant CHT in HEK293 cells | B-score at 10 µM | 0.49% of 310,000 active | AID 488977, 2010;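 active = initial fluorescence not abnormally high and integrated response B-score, plate-corrected, over 3 SD above library mean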
DSG3 Ab inh: inhibitors of pemphigus antibody binding to DSG3, primary screen, biochemical, bead-based, flow cytometry, scFv-GFP. DSG3-coupled beads, scFv-anti-DSG3-GFP binding; hits give low values. binding (percent of control), % at 10 µM. 0.48% of 310,000 active. Desmoglein-3 (Homo sapiens), P32926;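 active = binding more than 3 SD below its plate's average and above zero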;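 note: hits lower antibody fragment binding to DSG3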
Target sequence (P32926 whole entry, looked up, the tested form may be a part): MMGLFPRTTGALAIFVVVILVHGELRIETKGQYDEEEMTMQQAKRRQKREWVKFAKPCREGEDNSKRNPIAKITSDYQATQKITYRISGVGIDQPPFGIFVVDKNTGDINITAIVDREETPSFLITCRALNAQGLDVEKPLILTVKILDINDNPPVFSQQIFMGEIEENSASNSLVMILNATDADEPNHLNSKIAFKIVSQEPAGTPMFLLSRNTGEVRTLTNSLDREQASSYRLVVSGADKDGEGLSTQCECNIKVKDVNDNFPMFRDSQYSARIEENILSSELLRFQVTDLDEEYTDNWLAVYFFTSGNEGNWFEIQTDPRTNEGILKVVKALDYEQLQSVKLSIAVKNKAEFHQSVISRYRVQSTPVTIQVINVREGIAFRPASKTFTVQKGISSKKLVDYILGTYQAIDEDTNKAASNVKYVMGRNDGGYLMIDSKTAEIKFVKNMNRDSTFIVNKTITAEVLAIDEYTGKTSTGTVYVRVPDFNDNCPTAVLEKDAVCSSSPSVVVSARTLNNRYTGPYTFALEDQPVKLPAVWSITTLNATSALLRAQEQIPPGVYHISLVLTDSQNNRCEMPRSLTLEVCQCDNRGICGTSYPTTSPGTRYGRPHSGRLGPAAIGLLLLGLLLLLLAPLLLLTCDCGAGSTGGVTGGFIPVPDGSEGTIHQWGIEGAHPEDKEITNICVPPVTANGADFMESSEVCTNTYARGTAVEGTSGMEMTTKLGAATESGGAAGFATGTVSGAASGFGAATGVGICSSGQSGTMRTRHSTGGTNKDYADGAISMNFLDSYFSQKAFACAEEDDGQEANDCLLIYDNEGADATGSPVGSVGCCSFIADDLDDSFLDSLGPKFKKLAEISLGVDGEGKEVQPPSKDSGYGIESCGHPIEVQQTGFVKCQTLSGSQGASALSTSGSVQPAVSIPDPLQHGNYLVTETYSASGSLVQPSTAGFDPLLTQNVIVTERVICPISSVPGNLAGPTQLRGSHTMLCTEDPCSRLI
p-CIP stab down: p/CIP-EGFP fusion destabilizers, primary screen, fluorescence, F442A cells. Q05BA5. 16 h. decrease of EGFP signal, % at 10 µM. 0.01% of 290,000 active;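 active = EGFP signal decrease of at least 30% at 10 µM or well 3 SD below plate mean, unless failing retest; inactive = the rest, including hits failing retest or dose response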
GPR7 antagonist: GPR7 receptor antagonists, primary screen, cell-based, fluorescence, single concentration. Neuropeptides B/W receptor type 1 (Homo sapiens), P48145. GPR7-expressing cells, fluorescence antagonist assay. inhibition, % at 4.4 µM. 1.1% of 290,000 active; in the data active = inhibition above about 16%, passing the limit was not always enough;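 note: cells stimulated with the agonist NPW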
CHT inh: inhibitors of human choline transporter CHT | 0.86% of 310,000 active | B-score at 10 µM | CHT-expressing cells, membrane potential dye, choline response; hits give low values | AID 488975, 2010;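 active = B-score over 3 SD under the library average, and starting fluorescence ratio not unusually high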;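 note: choline stimulus applied at its EC90 after an EC20 pre-addition; B-score computed on integrated fluorescence ratio after choline addition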
CHT block conf: CHT inhibitors, confirmation, cell-based, membrane potential dye, duplicate | shares compounds with CHT inh | CHT-expressing cells, choline membrane potential dye; LV-to-AA substituted CHT, HEK293 cells | CHT activity remaining % of control (hits give low values), % at 10 µM | 70% of 2,400 active | AID 493221, 2011;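 active = choline transporter activity left, mean of duplicates at 10 µM, below buffer-only control mean minus 3 SD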;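 note: depolarization triggered by choline at its EC90 following an EC20 pre-addition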
HEK293 MPD ctr: membrane potential effects in parental HEK293, counter-screen for CHT inhibitor project, cell-based, membrane potential dye; choline response; active = decrease or increase beyond buffer ±3SD; shares compounds with CHT inh; 4% of 2,400 active; membrane potential ratio readout (active if shifted either direction beyond buffer ±3SD; no single direction) at 10 µM;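 note: parental cells lack the transporter so any hit is non-specific; ratio is peak minus trough fluorescence over baseline after EC90 choline challenge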
Of the large screens only hits and unclear results are named; the others gave an inactive call (follow-up assays come after a bar, where shown).

CCCCCC(=O)N1C[C@H](O)[C@@H](n2cc(C3CC3)nn2)C[C@@H]1c1ccc(Cl)cc1	none (no result: T cell HTS, CHT PAM, p-CIP stab down, GPR7 antagonist, CHT inh)
CC(C)c1nnc(NC(=O)c2nc(S(=O)(=O)Cc3ccccc3)ncc2Cl)s1	CHT inh -7.7 | CHT block conf 3.0% | HEK293 MPD ctr inactive
CC(C)(C)N(NC(=O)Nc1ccc(Cl)cc1)C(=O)c1ccccc1	none
O=C(NNC1=C(C(=O)C(F)(F)F)CCC1)c1ccc(Cl)cc1	CHT inh -5.1 | CHT block conf 40% | HEK293 MPD ctr inactive
CC1=NC(C)(C)Cc2cc(C)c(C)cc21	CHT inh -8.21 | CHT block conf 41.6% | HEK293 MPD ctr inactive
O=C(NNC(=S)Nc1ccc(Cl)cc1)c1ccccc1OC(F)F	CHT inh -5.4 (no result: DSG3 Ab inh) | CHT block conf 44% | HEK293 MPD ctr inactive
COCC(C)N1CCC(Oc2cccc(C(=O)NCCc3ccccc3)c2)CC1 (centres undefined)	CHT inh -10.1 | CHT block conf 14.2% | HEK293 MPD ctr inactive
Cc1ccc(NC(=O)CN2CCN(S(=O)(=O)c3ccc4c(c3)OCCO4)CC2)c(C)c1	none (no result: T cell HTS, CHT PAM, p-CIP stab down, GPR7 antagonist, CHT inh)
c1ccc(C(c2ccccc2)N2CCN(Cc3nnnn3C3CCCC3)CC2)cc1	CHT inh -5.57 | CHT block conf inactive | HEK293 MPD ctr inactive
CCCc1cc(C(=O)NNC(=S)NCc2ccccc2)cs1	CHT inh -8.2 | CHT block conf 54% | HEK293 MPD ctr inactive
CC(C)CCN1CCN(Cc2cc(F)ccc2-n2cccn2)CC1CCO (centres undefined)	none
CN(C)CCCn1c(=O)n(C2CCCCC2)c(=O)c2c3c(sc21)CCCCC3	CHT inh -8 (no result: p-CIP stab down, GPR7 antagonist) | CHT block conf 36% | HEK293 MPD ctr inactive
Cn1ccnc1SCC(=O)N1CCN(S(=O)(=O)c2ccccc2)CC1	CHT inh -5 | CHT block conf inactive | HEK293 MPD ctr inactive
CN1CCN(c2oc(Cc3cccc4ccccc34)nc2C#N)CC1	CHT inh -7 | CHT block conf 62% | HEK293 MPD ctr inactive
CCN1CC(C)(C)N(C(=O)c2ccccc2)CC1(C)C	none (no result: T cell HTS, CHT PAM, p-CIP stab down, GPR7 antagonist, CHT inh)
O=C(CN1CCN(c2ccccc2O)CC1)Nc1cc(S(=O)(=O)N2CCCC2)ccc1Cl	none (no result: CHT PAM, DSG3 Ab inh, p-CIP stab down, GPR7 antagonist, CHT inh)
CC(C)[C@H]1C(=O)Nc2ccccc2N1C(=O)N[C@@H](Cc1ccccc1)C(=O)N[C@H](Cc1ccccc1)C(=O)O	CHT inh -7.2 (no result: DSG3 Ab inh) | CHT block conf inactive | HEK293 MPD ctr inactive
Nc1nnc(-c2ccc(F)cc2)s1	none
COc1cccc2sc3cc(NCc4ccc(C)o4)ccc3c(=O)c12	none (no result: CHT PAM, p-CIP stab down, GPR7 antagonist, CHT inh)
Cc1ccc(S(=O)(=O)NC(C)C(=O)OCC(=O)Nc2sccc2C(N)=O)cc1 (centres undefined)	none (no result: T cell HTS, CHT PAM, p-CIP stab down, GPR7 antagonist, CHT inh)
CC(C)C(=O)Nc1cccc(COc2ccccc2CN(Cc2ccccc2)C(=O)OC(C)(C)C)c1	none (no result: T cell HTS, CHT PAM, p-CIP stab down, GPR7 antagonist, CHT inh)
N#CC(C#N)=c1ccc2c(c1)N1C3=C(CCCC3)CC3CCCCC31N=2 (centres undefined)	CHT inh -11.2 | CHT block conf 62.2% | HEK293 MPD ctr inactive
O=C(NCc1cn2ccsc2n1)c1cccs1	CHT inh -5.1 | CHT block conf inactive | HEK293 MPD ctr inactive
O=C(NNC(=S)Nc1ccc(Br)cc1)c1ccccc1Br	CHT inh -5.6 (no result: DSG3 Ab inh) | CHT block conf 58% | HEK293 MPD ctr inactive
COc1cc(CCC(=O)NCc2ccc(Cl)cc2)cc(OC)c1OC	none
COc1cc(OC)cc(C(=O)NC(=S)NNC(=O)[C@H]2C[C@@H]2c2ccccc2)c1	CHT inh -6.8 (no result: DSG3 Ab inh) | CHT block conf 53% | HEK293 MPD ctr inactive
O=C(CN1C(=O)NC2(CCCc3ccccc32)C1=O)N1CCc2ccccc2C1 (centres undefined)	CHT inh -6.1 | CHT block conf 34% | HEK293 MPD ctr inactive
C[C@@H]1CN([C@@H](C)CO)C(=O)CCCn2nncc2CO[C@@H]1CN(C)S(=O)(=O)c1ccc(C#N)cc1	none (no result: T cell HTS, CHT PAM, p-CIP stab down, GPR7 antagonist, CHT inh)
CCOC(=O)c1nn(C)c2[nH]c(=O)n(C)c(=O)c12	none (no result: T cell HTS, CHT PAM, p-CIP stab down, GPR7 antagonist, CHT inh)
O=C(NNC(=S)Nc1ccc(Br)cc1)c1ccccc1	none
O=[N+]([O-])c1cc(Br)c(O)c(/C=N/Nc2nnnn2-c2cccc3ccccc23)c1	CHT inh -9.2 | CHT block conf 33% | HEK293 MPD ctr inactive
CCN(CC)CCNC(=O)c1cc2c(=O)n(C)c3ccccc3c2n1C	none
COc1ccc(C2SCC(=O)N2CCc2ccc(OC)c(OC)c2)cc1 (centres undefined)	CHT inh -6 | CHT block conf 43% | HEK293 MPD ctr inactive
Cc1[nH]n(-c2ccccc2)c(=O)c1C(c1cccc([N+](=O)[O-])c1O)c1c(C)[nH]n(-c2ccccc2)c1=O	CHT inh -7.2 | CHT block conf -6.2% | HEK293 MPD ctr inactive
COc1ccc(Br)cc1/C=N/NC(=O)c1cc(OC)c(OC)c(OC)c1	none (no result: DSG3 Ab inh)
O=C(N/N=C/c1cccc(Oc2ccccc2)c1)c1cccc(O)c1	CHT inh -5.3 | CHT block conf 67% | HEK293 MPD ctr inactive
COc1ccc(-c2c[n+]3c(n2-c2ccccc2)CCCCC3)cc1	none
CN1CCN(C(=O)CCCN2C(=O)/C(=C/c3cccc(Br)c3)SC2=S)CC1	none (no result: T cell HTS, CHT PAM, CHT inh)
CC(C)C(=O)Nc1cccc(NC(=O)c2ccc(Cl)cc2Cl)c1	CHT inh -9.4 | CHT block conf 43% | HEK293 MPD ctr inactive
O=C(CSc1ccccn1)N1CCN(c2ncc(C(F)(F)F)cc2Cl)CC1	CHT inh -5.3 | CHT block conf inactive | HEK293 MPD ctr inactive
CC1(C(=O)N2CCC(CC3CC(c4ccc(Cl)cc4)=NO3)(C(=O)NCC3CCCCC3)CC2)CC1 (centres undefined)	CHT inh -5.18 | CHT block conf 71.4% | HEK293 MPD ctr inactive
Cc1ccc2c(n1)sc1c(-c3ccccc3)c(C#N)c(N)nc12	none
CCN(CC(=O)Nc1c(F)cccc1F)C(=O)c1ccc(OCC(=O)N2CCOCC2)c(OC)c1	none (no result: T cell HTS, CHT PAM, p-CIP stab down, GPR7 antagonist, CHT inh)
COc1ccc(N2CCN(CC(=O)c3c(C)n(C)c4ccc(OC)cc34)CC2)cc1	none
Cc1ccc2c(c1)c(CC(=O)Nc1ccc(C)c(F)c1)c(C(=O)O)n2C	CHT inh -5.4 (no result: T cell HTS) | CHT block conf 63% | HEK293 MPD ctr inactive
O=C1OC(c2ccccc2)(c2ccc(O)cc2)c2ccccc21 (centres undefined)	none (no result: T cell HTS, CHT PAM, p-CIP stab down, GPR7 antagonist, CHT inh)
